In experiment [1] the test system is Mycobacterium tuberculosis. As to the kind of experiment: Inhibition of fatty acid synthase 1 in Mycobacterium tuberculosis assessed as incorporation of [1-14C]acetate in C16 biosynthesis at 800 ug/ml. Summed up:
(§1)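 M. tuberculosis was grown from frozen stock in 7H12 to OD600 0.3–0.4, diluted 10-fold and grown 48–72 h more. 10-ml aliquots (OD600 0.2–0.25) were pelleted and resuspended in fresh drug-containing medium for 12 h. Cells were labelled with [1-14C]acetate (1 μCi/ml) for 6 h. Soluble lipids were extracted and saponified, and 14C-labelled C16 was quantified.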

Experiment [2] deals with Mycobacterium tuberculosis. As to the kind of experiment: Antimicrobial activity against Mycobacterium tuberculosis at pH 6 by broth microdilution test. In kind it is functional. (In general: Broth dilution looks for growth in wells or tubes with falling amounts of substance.)
Experiment [3] has as its system Mycobacterium tuberculosis. As to the kind of experiment: Antimicrobial activity against Mycobacterium tuberculosis at pH 6.8 by broth microdilution test. In kind it is functional. Summed up: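 Broth macrodilution MIC with an inoculum of 10^5 CFU/ml. Medium was Middlebrook 7H9 with 10% OADC, 0.2% glycerol and 0.05% Tween 80. Medium pH was set to 6 or 6.8 with 4.25% phosphoric acid or 5% dibasic potassium phosphate.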

In experiment [4] the test system is Mycobacterium tuberculosis. The experiment can be described thus: Inhibition of fatty acid synthase 1 in Mycobacterium tuberculosis assessed as incorporation of [1-14C]acetate in C16 biosynthesis at 250 ug/ml. Summed up:
as §1

For experiment [5], the system named is Mycobacterium tuberculosis. The experiment can be described thus: Inhibition of fatty acid synthase 1 in Mycobacterium tuberculosis assessed as incorporation of [1-14C]acetate in C16 biosynthesis at 1250 ug/ml at pH 6.0. Summed up: as §1
The test system of experiment [6] is Mycobacterium tuberculosis. As to the kind of experiment: Inhibition of fatty acid synthase 1 in Mycobacterium tuberculosis assessed as incorporation of [1-14C]acetate in C16 biosynthesis at 250 ug/ml at pH 5.5. Summed up: as §1
Experiment [7] deals with Mycobacterium tuberculosis. The experiment can be described thus: Inhibition of fatty acid synthase 1 in Mycobacterium tuberculosis assessed as incorporation of [1-14C]acetate in C16 biosynthesis at 1200 ug/ml at pH 6.0. Summed up:
as §1

≈ marks a conversion by molar mass, not a printed value.

With `CCCOC(=O)c1cnccn1`, the inhibition in experiment [1] came to 96%. For the same compound, the results for the minimum inhibitory concentration (MIC) in experiment [2] and in experiment [3] were 60 µg/mL (≈ 361 µM) and 80 µg/mL (≈ 481 µM), respectively.
In the case of `NC(=O)c1cnc(Cl)cn1`, in experiment [4], the inhibition was 94%.
In the case of `O=C(O)c1cnccn1` [PYRAZINOIC ACID], the inhibition in experiment [5] and in experiment [6] was 60% each time. The MIC stood at 100 µg/mL (≈ 806 µM) in experiment [2] and 300 µg/mL (≈ 2420 µM) in experiment [3].
As to `NC(=O)c1cnccn1`, the inhibition in experiment [7] is 88%.

As usually defined, the inhibition is how much of the control response was suppressed. One may read the MIC as the least concentration at which growth counts as inhibited. Low readings indicate greater potency, high ones weaker potency.

For the origin of these results see ChEMBL document CHEMBL1142174, “Pyrazinoic acid and its n-propyl ester inhibit fatty acid synthase type I in replicating tubercle bacilli” (2007).
